Ends that are not written are not given here.
What was measured:
FGF receptors = settings: cited from earlier work
mouse VEGFR-3 = assay: phage binding assay, immobilized mouse VEGFR-3; settings: 10^8 TU in 50 μl PBS, 2 hours, room temperature; control insertless phage Fd; colony count or phage-FLISA; triplicate plating
human VEGFR-3 = assay: phage binding assay, immobilized human VEGFR-3; settings: 10^8 TU in 50 μl PBS, 2 hours, room temperature; control insertless phage Fd; colony count or phage-FLISA; triplicate plating
[1] = test system: ERK1/2 pathway in lymphatic endothelial cells (LECs); assay: ERK1/2 phosphorylation in lymphatic endothelial cells; type: cell-based, human; settings: growth factor 100 ng/ml, 10 min, 37°C, 1% DMSO, heparin 10 U/ml
Method in brief: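 Human dermal lymphatic microvascular endothelial cells were cultured overnight in EBM2 with 2% FBS, then starved 18 h in EBM2 with 0.2% BSA. They were stimulated with VEGF-A, VEGF-C or FGF-1, with or without test peptide or scrambled peptide (30 μg/ml). Lysates were immunoblotted for total and phospho-ERK1/2 using infrared-dye secondaries, and the phospho/total intensity ratio was taken. Two experiments were run; ANOVA with Tukey.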

VEGFR-3 = target: T1, VEGFR-3 (Mus musculus, UniProt P35917); assay: competition assay, binding of phage PCAIWF to immobilized VEGFR-3
T1 sequence (P35917 25-770): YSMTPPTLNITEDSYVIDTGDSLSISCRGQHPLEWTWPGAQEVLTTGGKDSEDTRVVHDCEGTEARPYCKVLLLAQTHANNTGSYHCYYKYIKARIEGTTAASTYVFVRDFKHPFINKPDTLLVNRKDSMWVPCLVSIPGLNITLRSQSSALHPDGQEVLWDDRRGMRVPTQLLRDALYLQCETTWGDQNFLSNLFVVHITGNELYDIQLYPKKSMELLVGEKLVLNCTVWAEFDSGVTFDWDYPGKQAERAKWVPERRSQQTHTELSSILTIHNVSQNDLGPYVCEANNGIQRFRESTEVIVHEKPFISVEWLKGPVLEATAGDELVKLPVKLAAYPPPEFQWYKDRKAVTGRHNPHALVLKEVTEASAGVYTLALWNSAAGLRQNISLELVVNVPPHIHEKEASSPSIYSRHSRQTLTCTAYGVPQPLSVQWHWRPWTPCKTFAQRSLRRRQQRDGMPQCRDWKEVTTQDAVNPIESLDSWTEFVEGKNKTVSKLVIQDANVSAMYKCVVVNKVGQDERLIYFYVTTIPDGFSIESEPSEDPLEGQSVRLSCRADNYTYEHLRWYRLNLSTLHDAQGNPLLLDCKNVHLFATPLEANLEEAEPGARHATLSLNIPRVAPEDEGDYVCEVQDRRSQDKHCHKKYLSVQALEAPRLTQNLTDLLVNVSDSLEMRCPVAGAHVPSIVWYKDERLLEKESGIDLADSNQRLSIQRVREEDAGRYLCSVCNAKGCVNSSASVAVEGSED

[2] = target: T2, recombinant mouse VEGFR-3/Fc (mouse, UniProt P35917 25-770); assay: phage binding assay
T2 sequence: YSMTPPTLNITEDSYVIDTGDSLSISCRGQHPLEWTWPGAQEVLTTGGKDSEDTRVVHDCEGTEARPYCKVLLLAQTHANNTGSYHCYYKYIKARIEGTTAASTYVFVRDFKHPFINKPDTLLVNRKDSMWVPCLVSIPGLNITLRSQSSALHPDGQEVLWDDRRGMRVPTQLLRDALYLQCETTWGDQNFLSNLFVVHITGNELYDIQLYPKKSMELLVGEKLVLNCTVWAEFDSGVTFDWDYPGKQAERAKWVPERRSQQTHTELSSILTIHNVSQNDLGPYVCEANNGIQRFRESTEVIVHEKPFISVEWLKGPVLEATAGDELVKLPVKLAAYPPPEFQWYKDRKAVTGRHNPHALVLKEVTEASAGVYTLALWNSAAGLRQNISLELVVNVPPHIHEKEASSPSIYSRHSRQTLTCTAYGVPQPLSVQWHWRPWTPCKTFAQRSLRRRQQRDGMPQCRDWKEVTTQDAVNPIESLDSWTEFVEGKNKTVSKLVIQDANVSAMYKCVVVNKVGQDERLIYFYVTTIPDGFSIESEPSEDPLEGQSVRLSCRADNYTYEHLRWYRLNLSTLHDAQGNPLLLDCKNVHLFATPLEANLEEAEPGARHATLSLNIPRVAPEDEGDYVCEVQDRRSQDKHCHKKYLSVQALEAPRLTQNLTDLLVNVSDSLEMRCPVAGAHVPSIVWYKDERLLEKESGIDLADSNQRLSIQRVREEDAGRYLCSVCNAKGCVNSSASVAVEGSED

[3] = target: T3, human VEGFR-3 extracellular domain (Fc fusion) (human, UniProt P35916 25-775); assay: phage binding assay
T3 sequence: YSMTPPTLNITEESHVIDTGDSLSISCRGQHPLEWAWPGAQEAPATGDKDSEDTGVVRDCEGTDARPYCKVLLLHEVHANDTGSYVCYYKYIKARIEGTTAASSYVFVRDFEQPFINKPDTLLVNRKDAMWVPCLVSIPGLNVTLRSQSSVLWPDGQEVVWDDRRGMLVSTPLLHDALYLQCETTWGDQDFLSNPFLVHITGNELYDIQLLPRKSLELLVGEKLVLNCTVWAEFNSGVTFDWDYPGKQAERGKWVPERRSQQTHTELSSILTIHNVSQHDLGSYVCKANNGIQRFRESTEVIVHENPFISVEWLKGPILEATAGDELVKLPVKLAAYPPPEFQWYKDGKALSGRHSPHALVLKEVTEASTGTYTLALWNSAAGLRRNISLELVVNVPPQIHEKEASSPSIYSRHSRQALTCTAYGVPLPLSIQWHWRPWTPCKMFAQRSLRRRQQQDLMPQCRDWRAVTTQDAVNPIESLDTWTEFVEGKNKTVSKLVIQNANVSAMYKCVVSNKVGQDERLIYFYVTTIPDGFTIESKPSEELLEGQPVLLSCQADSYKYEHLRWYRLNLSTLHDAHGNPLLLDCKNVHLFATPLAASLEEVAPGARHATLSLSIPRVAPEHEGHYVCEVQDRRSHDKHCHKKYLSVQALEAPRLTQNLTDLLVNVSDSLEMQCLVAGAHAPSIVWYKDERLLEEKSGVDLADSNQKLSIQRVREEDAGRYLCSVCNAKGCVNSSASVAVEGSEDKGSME

[4] = target: T4, recombinant IgD2 domain of human VEGFR-3 (human, UniProt P35916 136-229); assay: ELISA
T4 sequence: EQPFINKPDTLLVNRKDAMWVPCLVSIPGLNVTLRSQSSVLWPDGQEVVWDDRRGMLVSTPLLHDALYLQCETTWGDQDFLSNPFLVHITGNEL

[5] = target: T5, recombinant IgD2-3 domains of human VEGFR-3 (human, UniProt P35916 136-332); assay: ELISA
T5 sequence: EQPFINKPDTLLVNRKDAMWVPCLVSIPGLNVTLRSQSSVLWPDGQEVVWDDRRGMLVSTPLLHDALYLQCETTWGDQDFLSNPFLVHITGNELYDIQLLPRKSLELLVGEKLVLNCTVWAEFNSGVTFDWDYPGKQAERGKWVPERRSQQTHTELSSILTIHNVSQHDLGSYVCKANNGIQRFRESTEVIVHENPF

[6] = target: human VEGFR-1 extracellular domain (Fc fusion) (human, UniProt P17948 27-758); assay: ELISA
[7] = target: human VEGFR-2 extracellular domain (Fc fusion) (human, UniProt P35968 20-764); assay: ELISA
[8] = target: T3, human VEGFR-3 extracellular domain (Fc …); assay: ELISA
human VEGFR-1 = assay: FLISA binding assay, NRP-2 to VEGFR-1; settings: rat NRP-2, FLISA
Method in brief: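 Human VEGFR-1 extracellular domain coated at 200 ng per well in PBS overnight at 4°C, then blocked with Odyssey blocking buffer. Wells incubated with NRP-1 or NRP-2 in PBS with 10% (v/v) DMSO and 10% blocking buffer, with or without peptide (100 μg/ml). Bound NRP detected with goat anti-NRP-1 or anti-NRP-2 serum (1:100), then IRDye 680LT anti-goat, by infrared scanning. Duplicate wells; ANOVA with Tukey.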

human VEGFR-2 extracellular domain (Fc fusion), sequence (P35968 20-764): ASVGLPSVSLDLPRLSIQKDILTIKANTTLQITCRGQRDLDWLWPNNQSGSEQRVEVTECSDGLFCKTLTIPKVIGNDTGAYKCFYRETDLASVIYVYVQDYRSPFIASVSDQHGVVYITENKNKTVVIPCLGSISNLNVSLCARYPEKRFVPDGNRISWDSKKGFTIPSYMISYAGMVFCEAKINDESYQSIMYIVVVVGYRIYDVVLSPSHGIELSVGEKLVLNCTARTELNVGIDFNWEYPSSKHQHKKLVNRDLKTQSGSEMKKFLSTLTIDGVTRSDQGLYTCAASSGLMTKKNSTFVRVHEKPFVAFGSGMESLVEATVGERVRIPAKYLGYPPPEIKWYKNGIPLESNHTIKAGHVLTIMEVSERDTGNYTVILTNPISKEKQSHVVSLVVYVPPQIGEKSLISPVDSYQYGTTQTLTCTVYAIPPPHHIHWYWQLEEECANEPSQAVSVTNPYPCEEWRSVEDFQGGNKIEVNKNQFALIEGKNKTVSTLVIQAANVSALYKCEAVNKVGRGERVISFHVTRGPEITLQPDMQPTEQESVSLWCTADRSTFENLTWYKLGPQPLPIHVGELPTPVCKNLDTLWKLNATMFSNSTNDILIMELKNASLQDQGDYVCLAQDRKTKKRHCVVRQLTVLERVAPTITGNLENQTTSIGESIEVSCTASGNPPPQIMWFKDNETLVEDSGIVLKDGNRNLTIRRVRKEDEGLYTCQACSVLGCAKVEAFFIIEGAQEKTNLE
human VEGFR-1 extracellular domain (Fc fusion), sequence (P17948 27-758): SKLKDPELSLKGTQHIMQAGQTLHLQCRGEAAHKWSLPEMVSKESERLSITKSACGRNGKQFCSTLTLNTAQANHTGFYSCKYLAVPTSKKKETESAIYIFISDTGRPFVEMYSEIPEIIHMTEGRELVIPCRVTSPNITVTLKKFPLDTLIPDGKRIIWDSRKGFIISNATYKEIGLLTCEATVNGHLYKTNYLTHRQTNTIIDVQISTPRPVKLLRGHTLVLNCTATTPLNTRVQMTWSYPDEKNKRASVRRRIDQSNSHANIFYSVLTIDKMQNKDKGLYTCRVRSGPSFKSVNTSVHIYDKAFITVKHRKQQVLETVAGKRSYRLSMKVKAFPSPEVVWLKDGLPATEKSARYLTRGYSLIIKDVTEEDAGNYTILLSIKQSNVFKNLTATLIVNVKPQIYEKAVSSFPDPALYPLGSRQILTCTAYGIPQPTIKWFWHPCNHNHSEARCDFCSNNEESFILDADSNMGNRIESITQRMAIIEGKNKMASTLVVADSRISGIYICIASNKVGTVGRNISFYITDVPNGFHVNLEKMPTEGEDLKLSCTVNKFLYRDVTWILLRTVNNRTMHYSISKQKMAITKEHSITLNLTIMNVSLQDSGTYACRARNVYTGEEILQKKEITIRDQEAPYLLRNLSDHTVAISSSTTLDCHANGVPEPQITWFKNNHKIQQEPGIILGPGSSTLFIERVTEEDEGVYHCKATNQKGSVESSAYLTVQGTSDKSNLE

Molecule: COc1c(C)c(C(=O)c2ccc(N)c(C(=O)[O-])c2)n2ccccc12.[Na+] [SSR128129E]
- effect on FGF receptors (FGF receptors): binds to and prevents the activation of all four FGF receptors
- interaction with ligand-binding domain of the FGF receptors (FGF receptors): does not interact with the ligand-binding domain of the receptors

Molecule: WVCSGG [phage WVCSGG]
- phage binding to mouse VEGFR-3 (mouse VEGFR-3): both phages bound to mouse and human VEGFR-3
- phage binding to human VEGFR-3 (human VEGFR-3): both phages bound to mouse and human VEGFR-3

Molecule: FGF-1: fibroblast growth factor, recombinant human ligand
- phosphorylation of ERK1/2 upon growth factor stimulation [1]: phosphorylation of ERK1/2 increases

Molecule: PSAIWF [PSAIWF]
- IC50 (VEGFR-3): ~278 µM

Molecule: PCAIWF [phage PCAIWF]
- binding result [2]: binds
- binding result [3]: binds
- binding result [4]: binds
- binding result [5]: binds

Molecule: PSAIWF [synthetic peptide PSAIWF]
- binding result [6]: binds
- binding result [7]: binds
- binding result [8]: binds

Molecule: PCAIWF [synthetic peptide PCAIWF]
- binding result [8]: binds
- binding result [4]: binds
- binding result [5]: binds

Molecule: WVCSGG [synthetic peptide WVCSGG]
- binding result [4]: binds
- binding result [5]: binds

Molecule: WVCSGG [phage WVCSGG]
- binding result [2]: binds
- binding result [3]: binds

B1: NRP-2: neuropilin, co-receptor for VEGF; rat NRP-2 (protein)
chain: QQDPPCGGRLNSKDAGYITSPGYPQDYPSHQNCEWVVYAPEPNQKIVLNFNPHFEIEKHDCKYDFIEIRDGDSESADLLGKHCGNIAPPTIISSGSVLYIKFTSDYARQGAGFSLRYEIFKTGSEDCSKNFTSPNGTIESPGFPEKYPHNLDCTFTILAKPRMEIILQFLTFDLEHDPLQVGEGDCKYDWLDIWDGIPHVGPLIGKYCGTKTPSKLRSSTGILSLTFHTDMAVAKDGFSARYYLVHQEPPENFQCNAPLGMESGRIANEQISASSTFSDGRWTPQQSRLHGDDNGWTPNVDSNKEYLQVDLRFLTMLTAIATQGAISRETQKGYYVKSYKLEVSTNGEDWMVYRHGKNHKVFQANNDATELVLNKLHTPLLTRFIRIRPQTWHLGIALRLELFGCRVTDAPCSNMLGMLSGLIADTQISASSTREYLWSPSAARLVSSRSGWFPRNPQAQPGEEWLQVDLGTPKTVKGVIIQGARGGDSITAMEARAFVRKFKVSYSLNGKDWEYIQDPRTQQPKLFEGNMHYDTPDIRRFEPVPAQYVRVYPERWSPAGIGMRLEVLGCDWTDSKPTVETLGPTVKSEETTTPYPMDEDATECGENCSFEDDKDLQLPSGFNCNFDFPEETCGWMYDRAKWLQSTWISSANPNDRTFPDDKNFLKLQSDGGREGQFGRLISPPVHLPRSPVCMEFQYQAMGGHGVALQVVREARQESKLLWVIREDQGSEWKHGRIILPSYDMEYQIVFEGVIGKGRSGEISIDDIRISTDVPLENCMEPISAFAVDIPEIHGGEGYEDEIDDDYEGDWNNSSSTSGAGSPSSGKEKSWLYTLDP
- NRP-2 binding to VEGFR-1 (human VEGFR-1): strong interaction

— publication PMC5091360 (Science Advances, 2016)
